Measured values published in ChEMBL document CHEMBL2016452, “Flavones and structurally related 4-chromenones inhibit carbonic anhydrases by a different mechanism of action compared to coumarins” (Bioorg Med Chem Lett, 2012).

Key:
[1] = molecular target: T1, Carbonic anhydrase 15 (Mus musculus, UniProt Q99N23); test: Inhibition of mouse carbonic anhydrase 15 preincubated for 15 mins by stopped flow CO2 hydration assay
T1 sequence (Q99N23 whole entry): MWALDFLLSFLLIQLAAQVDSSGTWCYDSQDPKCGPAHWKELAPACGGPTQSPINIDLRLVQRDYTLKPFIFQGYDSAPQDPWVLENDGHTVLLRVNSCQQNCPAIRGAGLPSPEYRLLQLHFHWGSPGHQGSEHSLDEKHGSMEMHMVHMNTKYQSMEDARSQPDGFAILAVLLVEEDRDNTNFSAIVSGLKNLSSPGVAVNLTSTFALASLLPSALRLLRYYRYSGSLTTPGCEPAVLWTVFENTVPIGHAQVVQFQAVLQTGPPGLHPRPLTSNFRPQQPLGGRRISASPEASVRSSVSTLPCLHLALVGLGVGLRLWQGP
Summary of the method: (§1)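 Stopped-flow CO2 hydration, with phenol red 0.2 mM as indicator at 557 nm. Buffer 20 mM Hepes pH 7.5 with 20 mM NaClO4. Initial rates measured over 10–100 s, with uncatalyzed rate subtracted. Inhibitor stock 0.1 mM in water, diluted with assay buffer. Enzyme and inhibitor preincubated 15 min at room temperature. KI by non-linear least squares, mean of at least three determinations.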

[2] = molecular target: T2, Carbonic anhydrase 9 (Homo sapiens, UniProt Q16790); test: Inhibition of transmembrane tumor-associated human carbonic anhydrase 9 preincubated for 15 mins by stopped flow CO2 hydration assay; summary of the method: as §1
[3] = molecular target: Carbonic anhydrase 7 (Homo sapiens, UniProt P43166); test: Inhibition of human carbonic anhydrase 7 preincubated for 15 mins by stopped flow CO2 hydration assay; summary of the method: as §1
Carbonic anhydrase 7, sequence (P43166 whole entry): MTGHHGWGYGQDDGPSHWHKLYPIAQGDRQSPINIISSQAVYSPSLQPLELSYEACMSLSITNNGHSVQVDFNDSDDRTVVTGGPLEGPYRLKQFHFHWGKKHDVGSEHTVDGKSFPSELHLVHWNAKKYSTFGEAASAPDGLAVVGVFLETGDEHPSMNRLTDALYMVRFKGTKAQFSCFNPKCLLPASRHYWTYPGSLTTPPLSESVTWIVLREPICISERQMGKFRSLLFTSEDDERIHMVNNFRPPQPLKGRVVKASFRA

[4] = molecular target: T3, Carbonic anhydrase 12 (Homo sapiens, UniProt O43570); test: Inhibition of transmembrane tumor-associated human carbonic anhydrase 12 preincubated for 15 mins by stopped flow CO2 hydration assay; summary of the method: as §1
T3 sequence (O43570 whole entry): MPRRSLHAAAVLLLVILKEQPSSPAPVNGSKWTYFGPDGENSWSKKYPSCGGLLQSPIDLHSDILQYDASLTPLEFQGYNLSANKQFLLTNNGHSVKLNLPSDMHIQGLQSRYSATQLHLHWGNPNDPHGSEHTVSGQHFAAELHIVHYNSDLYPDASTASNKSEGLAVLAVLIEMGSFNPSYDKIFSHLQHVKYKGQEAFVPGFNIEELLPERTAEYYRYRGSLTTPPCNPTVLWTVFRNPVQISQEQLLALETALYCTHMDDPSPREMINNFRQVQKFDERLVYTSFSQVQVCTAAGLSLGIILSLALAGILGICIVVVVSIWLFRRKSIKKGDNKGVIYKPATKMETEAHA

[5] = molecular target: T4, Carbonic anhydrase 2 (Homo sapiens, UniProt P00918); test: Inhibition of cytosolic human carbonic anhydrase 2 preincubated for 15 mins by stopped flow CO2 hydration assay
[6] = molecular target: Carbonic anhydrase 13 (Homo sapiens, UniProt Q8N1Q1); test: Inhibition of human carbonic anhydrase 13 preincubated for 15 mins by stopped flow CO2 hydration assay
Carbonic anhydrase 13, sequence (Q8N1Q1 whole entry): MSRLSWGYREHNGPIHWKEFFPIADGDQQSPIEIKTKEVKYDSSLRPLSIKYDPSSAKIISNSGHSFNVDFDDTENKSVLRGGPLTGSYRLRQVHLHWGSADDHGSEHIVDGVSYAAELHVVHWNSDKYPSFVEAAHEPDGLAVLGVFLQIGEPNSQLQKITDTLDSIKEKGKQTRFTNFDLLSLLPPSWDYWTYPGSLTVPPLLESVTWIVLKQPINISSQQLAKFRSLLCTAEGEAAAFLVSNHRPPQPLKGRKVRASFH

[7] = molecular target: Carbonic anhydrase 5A, mitochondrial (Homo sapiens, UniProt P35218); test: Inhibition of human carbonic anhydrase 5a preincubated for 15 mins by stopped flow CO2 hydration assay
Carbonic anhydrase 5A, mitochondrial, sequence (P35218 whole entry): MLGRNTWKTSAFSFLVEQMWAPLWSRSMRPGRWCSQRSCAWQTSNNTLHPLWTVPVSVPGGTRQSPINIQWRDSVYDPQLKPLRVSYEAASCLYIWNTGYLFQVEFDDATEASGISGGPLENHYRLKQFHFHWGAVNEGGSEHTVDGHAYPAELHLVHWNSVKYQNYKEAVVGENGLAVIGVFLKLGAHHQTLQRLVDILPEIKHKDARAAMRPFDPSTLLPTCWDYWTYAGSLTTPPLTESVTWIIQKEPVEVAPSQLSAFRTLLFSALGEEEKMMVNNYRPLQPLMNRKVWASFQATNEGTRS

[8] = molecular target: Carbonic anhydrase 3 (Homo sapiens, UniProt P07451); test: Inhibition of human carbonic anhydrase 3 preincubated for 15 mins by stopped flow CO2 hydration assay
Carbonic anhydrase 3, sequence (P07451 whole entry): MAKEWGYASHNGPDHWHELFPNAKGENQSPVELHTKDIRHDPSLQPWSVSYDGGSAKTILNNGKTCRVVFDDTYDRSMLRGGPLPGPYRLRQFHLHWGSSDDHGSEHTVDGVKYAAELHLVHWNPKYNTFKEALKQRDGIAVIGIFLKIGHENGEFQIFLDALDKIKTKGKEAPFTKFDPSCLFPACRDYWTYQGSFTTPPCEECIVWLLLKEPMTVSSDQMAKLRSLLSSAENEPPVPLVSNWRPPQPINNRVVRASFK

[9] = molecular target: Carbonic anhydrase 4 (Homo sapiens, UniProt P22748); test: Inhibition of human carbonic anhydrase 4 preincubated for 15 mins by stopped flow CO2 hydration assay
Carbonic anhydrase 4, sequence (P22748 whole entry): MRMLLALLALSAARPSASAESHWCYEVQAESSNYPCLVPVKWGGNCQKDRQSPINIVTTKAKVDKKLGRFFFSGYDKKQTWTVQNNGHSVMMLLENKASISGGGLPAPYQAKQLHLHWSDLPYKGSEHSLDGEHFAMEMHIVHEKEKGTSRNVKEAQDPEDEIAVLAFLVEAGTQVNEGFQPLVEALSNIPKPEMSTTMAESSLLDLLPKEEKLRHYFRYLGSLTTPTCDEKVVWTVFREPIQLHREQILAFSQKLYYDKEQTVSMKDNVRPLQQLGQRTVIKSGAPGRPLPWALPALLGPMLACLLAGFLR

[10] = molecular target: Carbonic anhydrase 6 (Homo sapiens, UniProt P23280); test: Inhibition of human carbonic anhydrase 6 preincubated for 15 mins by stopped flow CO2 hydration assay
Carbonic anhydrase 6, sequence (P23280 whole entry): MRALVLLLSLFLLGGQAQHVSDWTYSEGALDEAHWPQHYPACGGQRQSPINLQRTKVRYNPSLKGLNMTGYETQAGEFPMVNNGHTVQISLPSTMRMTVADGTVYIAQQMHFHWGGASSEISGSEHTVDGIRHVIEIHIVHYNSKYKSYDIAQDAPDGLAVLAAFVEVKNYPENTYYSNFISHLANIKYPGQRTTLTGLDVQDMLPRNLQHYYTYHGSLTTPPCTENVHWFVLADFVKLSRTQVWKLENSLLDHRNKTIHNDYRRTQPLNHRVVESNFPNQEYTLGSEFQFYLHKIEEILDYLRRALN

[11] = molecular target: Carbonic anhydrase 5B, mitochondrial (Homo sapiens, UniProt Q9Y2D0); test: Inhibition of human carbonic anhydrase 5b preincubated for 15 mins by stopped flow CO2 hydration assay
Carbonic anhydrase 5B, mitochondrial, sequence (Q9Y2D0 whole entry): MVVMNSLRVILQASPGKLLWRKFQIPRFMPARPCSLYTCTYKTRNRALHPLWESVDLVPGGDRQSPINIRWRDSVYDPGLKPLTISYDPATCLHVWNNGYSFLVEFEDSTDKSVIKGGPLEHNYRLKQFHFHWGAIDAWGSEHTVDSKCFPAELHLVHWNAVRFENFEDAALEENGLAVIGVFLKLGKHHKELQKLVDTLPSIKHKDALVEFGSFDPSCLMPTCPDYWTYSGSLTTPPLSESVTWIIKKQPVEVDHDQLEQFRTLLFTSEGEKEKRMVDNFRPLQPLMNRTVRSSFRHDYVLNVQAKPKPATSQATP

[12] = molecular target: Carbonic anhydrase 14 (Homo sapiens, UniProt Q9ULX7); test: Inhibition of human carbonic anhydrase 14 preincubated for 15 mins by stopped flow CO2 hydration assay
Carbonic anhydrase 14, sequence (Q9ULX7 whole entry): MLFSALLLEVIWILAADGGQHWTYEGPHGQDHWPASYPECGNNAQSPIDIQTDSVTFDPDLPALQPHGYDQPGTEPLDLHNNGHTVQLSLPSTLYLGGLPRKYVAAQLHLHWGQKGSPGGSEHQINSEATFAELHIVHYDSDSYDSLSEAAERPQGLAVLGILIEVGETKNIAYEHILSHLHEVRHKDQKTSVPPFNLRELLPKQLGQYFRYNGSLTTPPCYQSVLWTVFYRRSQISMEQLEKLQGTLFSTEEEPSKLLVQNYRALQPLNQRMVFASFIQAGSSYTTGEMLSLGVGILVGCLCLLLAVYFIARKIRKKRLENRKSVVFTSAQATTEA

[13] = molecular target: T2, Carbonic anhydrase 9; test: Inhibition of transmembrane tumor-associated human carbonic anhydrase 9 preincubated for 12 hrs by stopped flow CO2 hydration assay
Summary of the method: (§2)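 Stopped-flow CO2 hydration, with phenol red 0.2 mM as indicator read at 557 nm. Buffer 20 mM Hepes pH 7.5 with 20 mM NaClO4 for ionic strength. Initial rates followed for 10–100 s, with uncatalyzed rates subtracted. Inhibitor stock 0.1 mM in water, diluted in assay buffer. Enzyme and inhibitor preincubated 12 h at 4 °C. KI by non-linear least squares, mean of at least three determinations.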

[14] = molecular target: T5, Carbonic anhydrase 1 (Homo sapiens, UniProt P00915); test: Inhibition of cytosolic human carbonic anhydrase 1 preincubated for 12 hrs by stopped flow CO2 hydration assay; summary of the method: as §2
T5 sequence (P00915 whole entry): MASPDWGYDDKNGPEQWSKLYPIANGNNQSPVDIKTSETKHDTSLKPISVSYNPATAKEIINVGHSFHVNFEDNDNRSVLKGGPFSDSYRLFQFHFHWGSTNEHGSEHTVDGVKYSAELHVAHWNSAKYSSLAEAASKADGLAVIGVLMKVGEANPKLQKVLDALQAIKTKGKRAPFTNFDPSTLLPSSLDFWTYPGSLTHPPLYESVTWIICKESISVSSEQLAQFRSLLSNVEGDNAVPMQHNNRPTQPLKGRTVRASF

[15] = molecular target: T4, Carbonic anhydrase 2; test: Inhibition of cytosolic human carbonic anhydrase 2 preincubated for 12 hrs by stopped flow CO2 hydration assay; summary of the method: as §2
[16] = molecular target: T3, Carbonic anhydrase 12; test: Inhibition of transmembrane tumor-associated human carbonic anhydrase 12 preincubated for 12 hrs by stopped flow CO2 hydration assay; summary of the method: as §2
[17] = molecular target: T5, Carbonic anhydrase 1; test: Inhibition of cytosolic human carbonic anhydrase 1 preincubated for 15 mins by stopped flow CO2 hydration assay

Ki [1] [nM] | Ki [2] [µM] | Ki [3] [µM] | Ki [4] [µM] | Ki [5] [µM] | Ki [6] [µM] | Ki [7] [nM] | Ki [8] [µM] | Ki [9] [µM] | Ki [10] [µM] | Ki [11] [µM] | Ki [12] [nM] | Ki [13] [µM] | Ki [14] [µM] | Ki [15] [µM] | Ki [16] [µM] | Ki [17] [µM] | Compound
3750 | 3.4 | 7.95 | 9.31 | – | – | – | – | – | – | – | – | – | – | – | – | – | Nc1oc2ccc(Cl)cc2c(=O)c1-c1ccc(Cl)cc1
1650 | 2.41 | 6.75 | 6.49 | – | – | – | – | – | – | – | – | – | – | – | – | – | COc1ccc(-c2c(N)oc3ccc(Cl)cc3c2=O)cc1
2570 | 9.53 | 8.98 | 8.13 | 1.75 | 8.25 | 2860 | 6.75 | 4.01 | 8.63 | 3.24 | 1950 | – | – | – | – | – | Oc1ccc(C=Cc2cc(O)cc(O)c2)cc1 (mixture of isomers)
– | 4.92 | – | 8.4 | 2.24 | – | – | – | – | – | – | – | 4.85 | 3.43 | 2.32 | 8.51 | 3.37 | O=c1cc(-c2ccccc2)oc2cc(O)ccc12 [7-HYDROXYFLAVONE]
– | 2.65 | – | 8.96 | 4.38 | – | – | – | – | – | – | – | 2.71 | 5.42 | 4.31 | 9.07 | 5.49 | O=c1cc(-c2ccccc2)oc2cc(O)cc(O)c12 [CHRYSIN]
– | 4.13 | – | 7.22 | 8.71 | – | – | – | – | – | – | – | 4.22 | 1.88 | 8.8 | 7.33 | 1.89 | O=c1cc(-c2ccccc2)oc2ccccc12 [FLAVONE]
– | 5.54 | – | 6.59 | 9.3 | – | – | – | – | – | – | – | 5.63 | 5.1 | 9.2 | 6.65 | 5.21 | O=c1c(O)c(-c2ccccc2)oc2ccccc12 [FLAVONOL]
